Screens deposited in PubChem by Broad Institute.
dFosB act = activators of delta FosB homodimer, primary screen, biochemical, fluorescence polarization, TAMRA-CDK5 oligo, single point; Protein FosB (Mus musculus), P13346; purified delta FosB; percent of positive-control signal above neutral wells; activation, % at 25 µM; 340,000 tested, 0.99% active;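 active = mean activation above about 17%, with every replicate also reaching it, limit read from the data, passing the limit was not always enough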
Target sequence (P13346 whole entry, looked up): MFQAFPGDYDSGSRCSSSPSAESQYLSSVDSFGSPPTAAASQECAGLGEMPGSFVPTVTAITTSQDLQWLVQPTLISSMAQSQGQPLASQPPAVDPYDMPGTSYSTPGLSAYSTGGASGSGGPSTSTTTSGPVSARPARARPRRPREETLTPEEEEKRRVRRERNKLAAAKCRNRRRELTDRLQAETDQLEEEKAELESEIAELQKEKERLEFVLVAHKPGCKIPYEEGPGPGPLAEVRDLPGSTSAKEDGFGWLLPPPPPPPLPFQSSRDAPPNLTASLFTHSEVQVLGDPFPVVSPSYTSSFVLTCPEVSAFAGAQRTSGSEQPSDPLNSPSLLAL
NSD2 HMT inh = NSD2 histone methyltransferase inhibitors, primary screen, biochemical, AlphaScreen, single concentration, set 2 | Histone-lysine N-methyltransferase NSD2 (Homo sapiens), O96028 | NSD2 peptide methylation, 120 min | inhibition, % at 12.5 µM | 310,000 tested, 0.54% active | AID 743445, 2014
SR-BI HDL uptake = inhibitors of SR-BI mediated HDL lipid uptake, primary screen, ldlA[mSR-BI] cells, fluorescence, single point; 320,000 tested, 0.96% active; ldlA[mSR-BI] CHO cells, DiI-HDL uptake fluorescence, 3 h; AID 488896, 2010; inhibition, % at 12.5 µM;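 active = mean replicate inhibition of at least 70% and a set share of replicates each scoring 70 or more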
Dyrk1A ADPGlo = rat Dyrk1A kinase inhibitors, primary screen, biochemical, single point, plate reader | Dual specificity tyrosine-phosphorylation-regulated kinase 1A (Rattus norvegicus), Q63470 | ADP-Glo luminescence, NFATc1 peptide | inhibition, % at 12.5 µM | 310,000 tested, 0.43% active | AID 504441, 2011
SR-BI DiI-HDL act = activators of SR-BI mediated DiI-HDL uptake, primary screen, ldlA[mSR-BI] CHO cells, DiI fluorescence; 3 h; 100 = double the neutral-control signal; activation, % at 12.5 µM; 320,000 tested, 0.096% active; AID 504775, 2011;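 active = mean replicate activation of at least 60% and every replicate at or above 60%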
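system = CHO ldlA[mSR-BI] cells, LDL receptor-null, SR-BI overexpressing | medium = Ham's F12 with 0.5% BSA, HEPES 25 mM, pH 7.4 | probe or stimulus = DiI-HDL 10 µg/mL | compound dosing = single-point compound dose | incubation = compound exposure 3 h, 37 °C | technique = DiI fluorescence, bottom read | read-out = cell-associated DiI fluorescence as measure of HDL uptake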
CDK5 p35 inh = inhibitors of human CDK5/p35 kinase, primary screen, biochemical, single concentration; Cyclin-dependent kinase 5 (Homo sapiens) + Cyclin-dependent kinase 5 activator 1 (Homo …; Recombinant CDK5/p35, ADP-Glo luminescence, 60 min; inhibition, % at 10 µM; 330,000 tested, 0.01% active;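 active = highest replicate inhibition of at least 50% and at least 75% of replicates reaching 50%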
Alpha artifact = AlphaScreen signal interference with preloaded methylated product, dose response, artefact control for NSD2 inhibitor project, biochemical, cherry-picked samples; shares compounds with NSD2 HMT inh; AlphaScreen artifact counterscreen, preloaded methylated H4 peptide; AC35, µM (series often up to 10 µM); 1,500 tested, 9.4% active; AID 1053174, 2014; call rule not given here
A number is an active result; – = inactive; ? = inconclusive; · = not tested or not shown. Sampled rows, rich in hits. Any-hit rate of the full collection: about 2.5%. Rule as the data show it, unless noted: active = inhibition above about 50%; inactive = the rest.

SMILES | dFosB act | NSD2 HMT inh | SR-BI HDL uptake | Dyrk1A ADPGlo | SR-BI DiI-HDL act | CDK5 p35 inh | Alpha artifact
COc1ccc(-c2sc3ccccc3c2-c2ccc(OCCN3CCCCC3)cc2)cc1 | ? | · | – | – | – | – | ·
Oc1ccc(/C=N/N2CCOCC2)c(O)c1O | – | 87 | – | – | – | – | –
Cc1cc(C)nc(NS(=O)(=O)c2ccc(-n3cccc3)cc2)n1 | – | 73 | – | – | – | – | –
CN1CCC(=NNC(=O)c2cn(-c3ccccc3)nc2-c2ccccc2)CC1 | – | 53 | – | – | – | – | –
CCOc1ccc(NC(=S)Nc2ccc3nsnc3c2)cc1 | – | 135.5 | – | – | – | · | –
CCN(CC)CCNC(=O)/C(=C\c1cccn1C)NC(=O)c1cccs1 | – | 54.8 | – | – | – | – | –
Cc1nn(C)c(Cl)c1CN1CCC(CO)(CCOc2ccccc2)CC1 | – | – | – | – | – | – | ·
CCOC(=O)N1CCN(C(=S)NCCOC)CC1 | – | 69.2 | – | – | – | – | –
COc1cccc(COC(=O)C2CCN(C(=O)c3ccc(F)cc3)CC2)c1OC | – | – | – | – | – | – | ·
Oc1cccc(NC(=S)N=Nc2c(O)[nH]c3ccc(Br)cc23)c1 | – | 67.4 | · | – | · | – | –
COc1ccc(CCNC(=O)CCNC(=O)c2ccco2)cc1 | – | – | – | · | – | – | ·
COc1ccc(CCN2CC(C(=O)NCc3ccon3)CCC2=O)cc1 (stereo unspecified) | · | – | · | · | · | · | ·
O=C(O)CC1S/C(=N/N=C/c2ccc(-c3ccccc3[N+](=O)[O-])o2)NC1=O (stereo unspecified) | – | 91 | – | – | – | – | –
Oc1ccc(/C=N/Nc2cc(N3CCCC3)nc(N3CCCC3)n2)cc1 | – | – | – | – | – | – | ·
